In series [1] the test system is Mus musculus. Put plainly: Toxicity in C57 mouse assessed as increase in spontaneous locomotor activity at 32 mg/kg, ip for 14 days by open field test. The settings on record: in vivo, 336 h. In kind it is organism-based. Set-up: dose 32 mg/kg, route intraperitoneal. The essentials: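 Male C57 mice (20–24 g), 10 per group, 12 h light/dark cycle, food and water ad libitum. Dosed i.p. at 32 mg/kg daily for 14 days, then total distance travelled measured in an open field arena.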

Series [2] has as its system PC-12. The series is described as follows: Neurorestorative activity against H2O2-induced oxidant injury in rat PC12 cells assessed as restorative rate at 40 uM measured after 48 hrs pretreated with 200 uM H2O2 for 1 hr by MTT assay. In kind it is functional. The procedure, abridged:
(§1)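 PC12 cells at 1×10^4/well in DMEM with 10% FBS and 5% horse serum for 24 h. Exposed to 200 μM H₂O₂ for 1 h, washed twice with PBS, then compound (10, 20 or 40 μM) in DMEM for 48 h. MTT 0.5 mg/ml final for 4 h, DMSO solubilization, A570. Restoration rate from absorbance relative to injured control; mean ± S.D. of six independent experiments.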
For orientation: Tetrazolium assays rely on reduction of a dye to a coloured formazan, in cell work by metabolically active cells.

For series [3], the system named is PC-12. The series is described as follows: Neuroprotective activity against corticosterone- induced morphological change in rat PC12 cells assessed as decrease in cycloid shape at 1.25 uM after 24 hrs by inverted microscopic analysis. In kind it is functional, cell-based. The essentials: (§2)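 PC12 cells seeded at 1×10^6 cells/mL and grown 1 d. Exposed to corticosterone 0.2 mM with or without drug at 1.25 μM for 24 h. Photographed by inverted microscope in three random fields per group. Cells with shrunk axons and cycloid shape counted as injured, normal neuron-like cells counted separately, using computer-assisted image analysis.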

For series [4], the system named is PC-12. The series is described as follows: Neuroprotective activity against corticosterone- induced morphological change in rat PC12 cells assessed as decrease in shrunk axons at 1.25 uM after 24 hrs by inverted microscopic analysis. In kind it is functional, cell-based. The essentials: as §2
Series [5] in a line: Cytotoxicity against human L02 cells as inhibition of cell viability at 80 uM after 24 hrs by MTT assay. In kind it is cell-based. The settings on record: L02 cells, read-out: INH.
The subject of another series is HEK293. Put plainly: Cytotoxicity against human HEK293 cells as inhibition of cell viability at 80 uM after 24 hrs by MTT assay. In kind it is cell-based. The settings on record: hek293, 24 h, 80 µM.
Series [6] relates to PC-12. The series is described as follows: Neuroprotective activity against rat PC12 cells assessed as protection against corticosterone- induced lesion at 1.25 uM after 1 day by MTT assay. In kind it is functional. The procedure, abridged: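 Low-differentiated PC12 cells at 1×10^4/well in DMEM with 5% heat-inactivated horse serum and 10% FBS for 24 h. Then 200 μM corticosterone plus compound at 1.25 μM for 1 day. MTT 0.5 mg/ml final for 4 h, formazan in DMSO, A570. Protection rate = (A_drug − A_corticosterone)/A_corticosterone ×100; mean ± S.D. of six independent experiments.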

Series [7] concerns Mus musculus. Put plainly: Antidepressant-like activity in C57 mouse assessed as reduction in immobility time at 32 mg/kg, ip administered from day 2 to 15 measured on 2nd and 15th day 30 mins after drug challenge by forced swim test. The settings on record: route intraperitoneal. It is filed as functional. The essentials: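 Male C57 mice (20–24 g), 10 per group. Day 1: 15 min pre-swim in a cylinder (20 cm diameter) with 15 cm water at 22–25 °C. Days 2–15: daily i.p. 32 mg/kg in 30% β-cyclodextrin. On days 2 and 15, a 6 min swim 30 min after dosing. Immobility (speed <20 mm/s) scored over the last 4 min from video. Mean ± S.D.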

For series [8], the system named is PC-12. The series is described as follows: Neurorestorative activity against H2O2-induced oxidant injury in rat PC12 cells assessed as restorative rate at 10 uM measured after 48 hrs pretreated with 200 uM H2O2 for 1 hr by MTT assay. It is filed as functional. The essentials: as §1
In series [9] the test system is PC-12. Put plainly: Neurorestorative activity against H2O2-induced oxidant injury in rat PC12 cells assessed as restorative rate at 20 uM measured after 48 hrs pretreated with 200 uM H2O2 for 1 hr by MTT assay. It is filed as functional. The essentials:
as §1

The source made the active and inactive calls. The calls are words filed in the database; no cut-off is given here.

A word on the inhibition in vivo: it is the change of the read-out against control, counted positive when it falls. Consider `COc1ccc2cccc(CCNC(=O)C3CN(C(=O)C(F)(F)F)C3)c2c1`, for which the Activity in the series with Mus musculus [1] was 88.5%; in the series with HEK293, “Non-toxic”; in the series on PC-12 [6], 43.5%. Further, the outcome with PC-12 [2], in the series with PC-12 [8] and in the series on PC-12 [9] was inactive. Besides, the inhibition result in the series with PC-12 [3] and in the series on PC-12 [4] was “Active” in each case. Further, in series [5], the cytotoxicity at 24 h, 80 µM is 2.6%. Moreover, the inhibition in vivo at 32 mg/kg in the series with Mus musculus [7] is 58.4%.

The values are drawn from ChEMBL document CHEMBL3286239, “Synthesis and biological evaluation of novel naphthalene compounds as potential antidepressant agents” (Eur J Med Chem, 2014).
